In the data set the test system is Mouse plasma protein binding, RED dialysis, LC/MS/MS. Description: fraction bound to mouse plasma proteins – biochemical, rapid equilibrium dialysis, LC/MS/MS, ADME assay, late-stage follow-up (AID 1937). The following applies: stronger effect = higher value. In outline: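 Material: mouse plasma in RED dialysis device; buffer or medium: Isotonic phosphate-buffered saline, pH 7.4, as dialysis buffer; doses: two final plasma concentrations, 1 µM and 10 µM, with 0.1% DMSO; incubation: dialysis for 4 h at 37 °C with shaking; signal: LC/MS/MS of both dialysis chambers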

Structures are written as SMILES.

Data on one compound can be found in PubChem BioAssay AID1937 (Sanford-Burnham Center for Chemical Genomics, 2009).

`CC1Cc2cc(S(=O)(=O)N3CCN(c4ccc(Cl)cc4)CC3)ccc2N1C(=O)C1CC1` (configuration not stated): the plasma protein bound runs as follows: (at 1 µM) 99.8%; (bound, at 10 µM) 99.8%.
